Measurements as given in the array DNA melting data of Ke et al. (doi:10.1101/2024.01.08.574731).

Legend:
[1] = melting temperature; fluorescence melt of hairpins on a sequencing array, two-state fit, raised by 9.35 °C to match UV melts; details: sodium 0.088 M
Outline: (§1)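 Library hairpins on a sequenced MiSeq flow cell carried annealed Cy3 and quencher oligos, and their Cy3 fluorescence was imaged in 50 mM Na-HEPES pH 8.0 with 25 mM NaCl, in 2.5 °C steps up to 60 °C. Signals were normalised to Cy3 before quenching and to control constructs. Melting temperature and folding enthalpy were obtained from bootstrapped two-state fits, combined by inverse-variance weighting across four replicates, and the fitted temperatures were then raised by 9.35 °C to match UV melts.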

[2] = folding enthalpy; higher = less favourable; fluorescence melt of hairpins on a sequencing array, two-state fit; details: sodium 0.088 M
Outline: as §1

Question: Which Tm [1] does the source give for GGAGACCGAAAGGTGTCC (((.(((....))).))) here?
Answer: 58.9 °C

Question: What about the folding enthalpy [2] of the same sequence?
Answer: -40.8 kcal/mol

Question: With GGAGACGAAAGTCCGTCC ((((((....)))..))) as the sequence, how does the Tm [1] read?
Answer: 32.5 °C

Question: What about the folding enthalpy [2] of the same sequence?
Answer: -12.4 kcal/mol

Question: With GGAGACGAAAGTCCTTCC ((((((....)))..))) as the sequence, how does the Tm [1] read?
Answer: 42.6 °C

Question: What about the folding enthalpy [2] of the same sequence?
Answer: -21.1 kcal/mol

Question: What does the source list for GGAGACGAAAGTCGTTCC ((((((....)))..)))?
Answer: Tm [1]: 36.7 °C; folding enthalpy [2]: -11.8 kcal/mol

Question: For GGAGACGAAAGTCTGTCC ((((((....)))..))), which Tm [1] is on record?
Answer: 34.5 °C

Question: What about the folding enthalpy [2] of the same sequence?
Answer: -11.2 kcal/mol

Question: Which Tm [1] does the source give for GGAGAGACGAAAGTCTCC (((..(((....)))))) here?
Answer: 44 °C

Question: And the folding enthalpy [2]?
Answer: -9.49 kcal/mol

Question: With GGAGAGCGAAAGCTATCC (((.(((....))).))) as the sequence, how does the Tm [1] read?
Answer: 57.6 °C

Question: And the folding enthalpy [2]?
Answer: -42.1 kcal/mol

Question: Which Tm [1] does the source give for GGAGAGCGAAAGCTTCC (((.(((....)))))) here?
Answer: 44.5 °C

Question: What about the folding enthalpy [2] of the same sequence?
Answer: -18.2 kcal/mol

Question: Which Tm [1] does the source give for GGAGAGGGAAACCCCTCC ((((.((....)).)))) here?
Answer: 45 °C

Question: What about the folding enthalpy [2] of the same sequence?
Answer: -28.6 kcal/mol

Question: What does the source list for GGAGAGGGAAACTTCTCC (((((.(....).)))))?
Answer: Tm [1]: 44.3 °C; folding enthalpy [2]: -26.8 kcal/mol

Question: For GGAGATCGAAAGATATCC (((.(((....))).))), which Tm [1] is on record?
Answer: 49.6 °C

Question: And the folding enthalpy [2]?
Answer: -43.2 kcal/mol

Question: Which Tm [1] does the source give for GGAGATCGAAAGATTCC (((.(((....)))))) here?
Answer: 36 °C

Question: And the folding enthalpy [2]?
Answer: -18.9 kcal/mol

Question: For GGAGATGAAAATCTCC ((((((....)))))), which Tm [1] is on record?
Answer: 57.6 °C

Question: What about the folding enthalpy [2] of the same sequence?
Answer: -36.2 kcal/mol

Question: With GGAGATGGAAACGTCTCC (((((.(....).))))) as the sequence, how does the Tm [1] read?
Answer: 49.5 °C

Question: And the folding enthalpy [2]?
Answer: -36.9 kcal/mol

Question: For GGAGCAGAAATGCTCC ((((((....)))))), which Tm [1] is on record?
Answer: 62.3 °C

Question: What about the folding enthalpy [2] of the same sequence?
Answer: -36.9 kcal/mol

Question: For GGAGCAGGAAACCGCTCC (((((.(....).))))), which Tm [1] is on record?
Answer: 55.2 °C

Question: And the folding enthalpy [2]?
Answer: -34.1 kcal/mol

Question: Which Tm [1] does the source give for GGAGCCACGAAAGTGTCC (((..(((....)))))) here?
Answer: 28.5 °C

Question: And the folding enthalpy [2]?
Answer: -8.88 kcal/mol

Question: With GGAGCCGAAAGGCGCTCC ((((((....)))..))) as the sequence, how does the Tm [1] read?
Answer: 47.9 °C

Question: And the folding enthalpy [2]?
Answer: -9.71 kcal/mol

Question: For GGAGCCGAAAGGCTTTCC ((((((....)))..))), which Tm [1] is on record?
Answer: 43.8 °C

Question: And the folding enthalpy [2]?
Answer: -7.92 kcal/mol

Question: For GGAGCCGGAAACGACTCC ((((.((....)).)))), which Tm [1] is on record?
Answer: 52 °C

Question: What about the folding enthalpy [2] of the same sequence?
Answer: -55.2 kcal/mol

Question: For GGAGCGCCGAAAGGCTCC (((..(((....)))))), which Tm [1] is on record?
Answer: 44.2 °C

Question: And the folding enthalpy [2]?
Answer: -14.7 kcal/mol

Question: Which results are given for GGAGCGGGAAACCGCCCC ((.((((....)))).))?
Answer: Tm [1]: 56.7 °C; folding enthalpy [2]: -16.3 kcal/mol

Question: Which Tm [1] does the source give for GGAGCGTCGAAAGACTCC (((..(((....)))))) here?
Answer: 31.4 °C

Question: What about the folding enthalpy [2] of the same sequence?
Answer: -13.7 kcal/mol

Question: Which results are given for GGAGCTCGAAAGAGATCC (((.(((....))).)))?
Answer: Tm [1]: 64 °C; folding enthalpy [2]: -44 kcal/mol

Question: With GGAGCTCGAAAGAGTCC (((.(((....)))))) as the sequence, how does the Tm [1] read?
Answer: 48.2 °C

Question: And the folding enthalpy [2]?
Answer: -17.8 kcal/mol

Question: With GGAGCTGAAAAGCTCC ((((((....)))))) as the sequence, how does the Tm [1] read?
Answer: 68.9 °C

Question: What about the folding enthalpy [2] of the same sequence?
Answer: -37.5 kcal/mol

Question: What does the source list for GGAGCTGGAAACAACTCC ((((.((....)).))))?
Answer: Tm [1]: 42.6 °C; folding enthalpy [2]: -31.2 kcal/mol

Question: For GGAGCTGGAAACGGCTTC (.(((.(....).))).), which Tm [1] is on record?
Answer: 41.5 °C

Question: And the folding enthalpy [2]?
Answer: -25.9 kcal/mol

Question: Which results are given for GGAGGACGAAAGTCTTCC (((.(((....))).)))?
Answer: Tm [1]: 53.5 °C; folding enthalpy [2]: -30.1 kcal/mol

Question: With GGAGGAGGAAACTCCTTC (.(((((....))))).) as the sequence, how does the Tm [1] read?
Answer: 53.4 °C

Question: What about the folding enthalpy [2] of the same sequence?
Answer: -28.7 kcal/mol

Question: Which results are given for GGAGGCCCGAAAGGGTCC (((..(((....))))))?
Answer: Tm [1]: 42.6 °C; folding enthalpy [2]: -12 kcal/mol

Question: For GGAGGCCGAAAGGCTTCC (((.(((....))).))), which Tm [1] is on record?
Answer: 64.2 °C

Question: What about the folding enthalpy [2] of the same sequence?
Answer: -28.9 kcal/mol

Question: Which results are given for GGAGGCGAAAGCCTCTCC ((((((....)))..)))?
Answer: Tm [1]: 54.2 °C; folding enthalpy [2]: -8.68 kcal/mol

Question: Which Tm [1] does the source give for GGAGGCGGAAACGCTTCC (((.(((....))).))) here?
Answer: 55.2 °C

Question: And the folding enthalpy [2]?
Answer: -36.9 kcal/mol

Question: Which Tm [1] does the source give for GGAGGGCGAAAGCCTCC (((.(((....)))))) here?
Answer: 61.9 °C

Question: And the folding enthalpy [2]?
Answer: -18.7 kcal/mol

Question: For GGAGGGGGAAACCCCTCC (((((((....))))))), which Tm [1] is on record?
Answer: 69.3 °C

Question: What about the folding enthalpy [2] of the same sequence?
Answer: -32 kcal/mol

Question: For GGAGGGGGAAACCCCTTC (.(((((....))))).), which Tm [1] is on record?
Answer: 50.6 °C

Question: And the folding enthalpy [2]?
Answer: -24.1 kcal/mol

Question: Which Tm [1] does the source give for GGAGGTGGAAACACCTTC (.(((((....))))).) here?
Answer: 51.4 °C

Question: What about the folding enthalpy [2] of the same sequence?
Answer: -29 kcal/mol

Question: With GGAGGTGGAAACACTTCC (((.(((....))).))) as the sequence, how does the Tm [1] read?
Answer: 48.2 °C

Question: And the folding enthalpy [2]?
Answer: -35.2 kcal/mol

Question: For GGAGGTGGAAACATCTCC ((((.((....)).)))), which Tm [1] is on record?
Answer: 49.1 °C

Question: And the folding enthalpy [2]?
Answer: -44.1 kcal/mol

Question: Which results are given for GGAGGTGGAAACGCTTCC (((.(.(....).).)))?
Answer: Tm [1]: 34.3 °C; folding enthalpy [2]: -23.3 kcal/mol

Question: For GGAGTAACGAAAGTTTCC (((..(((....)))))), which Tm [1] is on record?
Answer: 30.7 °C

Question: And the folding enthalpy [2]?
Answer: -16.6 kcal/mol

Question: Which results are given for GGAGTACGAAAGTAGTCC (((.(((....))).)))?
Answer: Tm [1]: 55.2 °C; folding enthalpy [2]: -40.4 kcal/mol

Question: For GGAGTCCGAAAGGAATCC (((.(((....))).))), which Tm [1] is on record?
Answer: 56.4 °C

Question: And the folding enthalpy [2]?
Answer: -41.5 kcal/mol

Question: Which Tm [1] does the source give for GGAGTCGAAAGACAATCC ((((((....)))..))) here?
Answer: 32.5 °C

Question: What about the folding enthalpy [2] of the same sequence?
Answer: -15.4 kcal/mol
